Drawing on PubChem BioAssay AID493134 (Broad Institute, 2011), this text covers AC50 and activity change, negative = inhibition for 26 molecules.

Where “and” joins values, the source holds several entries; their conditions need not be identical. Equal entries are not always repeated. Calls of active or inactive are those of the source.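 The calls were made as follows: active = growth inhibition with fitted half-maximal dose at or below ten times the top tested dose; inconclusive = flat curve with inhibition of 30 to 70%, or poor fit; inactive = the rest.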

Assay [1] relates to C. albicans CaCi-2 growth, Alamar Blue fluorescence, 48 h. Briefly: single-agent antifungal activity, Candida albicans – CaCi-2 strain, Alamar Blue, dry powder, set 7, counter-screen for antifungal drug resistance project, dose response (AID 493134). An outline of the steps: (§1)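 System: Fluconazole-resistant clinical Candida albicans isolate CaCi-2 | Doses: Pinned test compound | Incubation: Compound exposure 48 h at 37 °C unshaken, dye 2 h room temperature | Technique: Alamar Blue fluorescence, 1:200 final, Ex 544 nm, Em 590 nm | Read-out basis: Relative yeast growth from fluorescence, loss marking intrinsic toxicity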
(Resazurin is reduced to fluorescent resorufin, in cell work by metabolically active cells.)

Experiment in assay [2]: as above
The note with it: C. albicans CaCi-2 (fluconazole-resistant clinical isolate) growth, Alamar Blue fluorescence, 48 h. An outline of the steps: as §1

The AC50 is the concentration at which the activity in the assay is half-maximal. Turning to `COC(=O)Cn1nc(-c2ccccc2)c2cc(OC)ccc21`, the AC50 in assay [1] is 20.3 µM.
As to `N#CCn1nc(-c2ccccc2)c2ccccc21`, the activity change, negative = inhibition in assay [2] (at 26 µM (top of the series)) was 11% (inactive).
The same measure, in the same setting: with `CN(C)C(=O)Cn1nc(-c2ccccc2)c2ccccc21` the figure was -25% (inactive).
Regarding `COC(=O)Cn1nc(-c2ccccc2)c2ccc(C)cc21`, the activity change, negative = inhibition in assay [2] (at 26 µM (top of the series)) is 0.047% (inactive).
With `COC(=O)Cn1c2ccccc2c2nc3n(c(=O)c21)CCS3`, in assay [1], the AC50 is > 26 µM (inactive).
Take `COC(=O)Cn1nc(-c2ccccc2)c2ccc(F)cc21`: in assay [2] (at 26 µM (top of the series)), the activity change, negative = inhibition is 5.28% (inactive).
On the same count and under the same terms, with `CC(C)OC(=O)Cn1nc(-c2ccccc2)c2ccccc21` the figure was -0.006% (inactive); with `COC(=O)Cn1nc(-c2ccccc2)c2ccccc21`, -5.47% (inactive).
The same measure, in the same setting: for `CC(C)(C)OC(=O)Cn1nc(-c2ccccc2)c2ccccc21` the value was -0.465% (inactive).
The same measure, in the same setting: with `COC(=O)Cn1nc(-c2ccccc2)c2cc(C)ccc21` the figure was 2.54% (inactive); with `COCCn1nc(-c2ccccc2)c2ccccc21`, -0.717% (inactive); with `COC(=O)Cn1nc(-c2ccc(C(F)(F)F)cc2)c2ccccc21`, 4.42% (inactive).
As for `COC(=O)Cn1nc(-c2ccccc2C)c2ccccc21`, the activity change, negative = inhibition in assay [2] (at 26 µM (top of the series)) was -21.2% (inactive).
Still for that read-out and setting: with `COC(=O)Cn1nc(-c2ccccc2)c2ccc(OC)cc21` the figure was -26.5% (inactive).
As to `COC(=O)Cn1nc(-c2ccccc2)c2ccc(C(F)(F)F)cc21`, the AC50 in assay [1] was 16.4 µM.
For the molecule `COC(=O)Cn1nc(-c2ccccc2)c2cc(F)ccc21`, the activity change, negative = inhibition in assay [2] (at 26 µM (top of the series)) was -6.49% (inactive).
Same read-out and setting: with `COC(=O)Cn1nc(-c2ccccc2)c2ccc(C#N)cc21` the figure was 21.8% (inactive).
`O=C(Cn1nc(-c2ccccc2)c2ccccc21)Oc1ccccc1`: the activity change, negative = inhibition in assay [2] (at 26 µM (top of the series)) was 6.4% (inactive).
The same measure, in the same setting: with `COC(=O)Cn1nc(-c2ccccc2OC)c2ccccc21` the figure was -23.3% (inactive); with `COC(=O)Cn1nc(-c2cccc(OC)c2)c2ccccc21`, -0.691% (inactive).
Still for that read-out and setting: for `O=C(Cn1c2ccccc2c2nc3n(c(=O)c21)CCS3)N1CCCC1` the value was -14.3% (inactive) and -26.7% (inactive); for `COC(=O)Cn1nc(-c2cccc(C)c2)c2ccccc21`, 7.2% (inactive).
The same measure, in the same setting: for `COC(=O)Cn1nc(-c2cccc(F)c2)c2ccccc21` the value was 16% (inactive).
In the case of `COC(=O)Cn1nc(-c2cncnc2)c2ccccc21`, the activity change, negative = inhibition in assay [2] (at 19.5 µM (top of the series)) is 7.98% (inactive).
For the molecule `CCOC(=O)Cn1nc(-c2ccccc2)c2ccccc21`, the activity change, negative = inhibition in assay [2] (at 26 µM (top of the series)) was -5.31% (inactive).
`c1ccc(-c2nn(Cc3nn[nH]n3)c3ccccc23)cc1`: in assay [2] (at 26 µM (top of the series)), the activity change, negative = inhibition is 9.64% (inactive).
